Laboratory results: ChEMBL document CHEMBL4004837, “Synthesis and Characterization of Urofuranoic Acids: In Vivo Metabolism of 2-(2-Carboxyethyl)-4-methyl-5-propylfuran-3-carboxylic Acid (CMPF) and Effects on in Vitro Insulin Secretion” (J Med Chem, 2017)

Experiments:
[1] = Initial plasma concentration in mouse at 3 mg/kg, iv; format: ADME, organism-based
Summary of the method: (§1)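 Mouse pharmacokinetics after single intravenous CMPF dosing at 1 or 3 mg/kg. Plasma exposure was followed over time to derive AUC, C0, terminal half-life, clearance and volume of distribution.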

[2] = (§2) Drug metabolism in CD1 mouse adipose assessed as glycerol conjugate formation at 6 mg/kg, ip dosed once daily for 3 days followed by dosing of 1:1 mixtures of 2-(2-(Carboxy-13C)ethyl)-4-methyl-5-propylfuran-3-carboxylic-2-13C Acid and test compound on day 4 and 5 measured 1 hr post dose on day 5 by HPLC-MS analysis; format: ADME, organism-based, Adipose tissue; settings: in vivo
Summary of the method: (§3)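 Mice received CMPF 6 mg/kg intraperitoneally for three days, then 1:1 labeled/unlabeled CMPF mixtures on days four and five. On day five they were euthanized 1 h post-dose, and plasma, adipose, muscle and liver were collected. Samples were analysed by HPLC-MS, with MS/MS of product ions. Metabolites were identified by the distinctive isotope patterns from the 1:1 label mixture.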

Liver [3] = experiment: (§4) Drug metabolism in CD1 mouse liver assessed as diacylglycerol conjugate formation at 6 mg/kg, ip dosed once daily for 3 days followed by dosing of 1:1 mixtures of 2-(2-Carboxyethyl)-4-methyl-5-(1-propyl-1-13C)furan-3-carboxylic Acid and test compound on day 4 and 5 measured 1 hr post dose on day 5 by HPLC-MS analysis; format: ADME, organism-based; settings: in vivo; summary of the method: as §3
Liver [4] = experiment: as §4, with “2-(2-Carboxyethyl)-4-methyl-5-propyl-(3-13C-furan)-3-13Ccarboxylateand” for “2-(2-Carboxyethyl)-4-methyl-5-(1-propyl-1-13C)furan-3-carboxylic Acid and”; format: ADME, organism-based; settings: in vivo; summary of the method: as §3
Liver [5] = experiment: (§5) Drug metabolism in CD1 mouse liver assessed as monoacylglycerol conjugate formation at 6 mg/kg, ip dosed once daily for 3 days followed by dosing of 1:1 mixtures of 2-(2-Carboxyethyl)-4-methyl-5-propyl-(3-13C-furan)-3-13Ccarboxylateand test compound on day 4 and 5 measured 1 hr post dose on day 5 by HPLC-MS analysis; format: ADME, organism-based; settings: in vivo; summary of the method: as §3
CYP2D6 = CYP2D6 (Homo sapiens, UniProt P10635); experiment: Inhibition of human microsomal CYP2D6 at 10 uM after 3 mins by single quad LC/MS analysis; format: ADME; settings: microsomes
CYP2D6, sequence (P10635 whole entry): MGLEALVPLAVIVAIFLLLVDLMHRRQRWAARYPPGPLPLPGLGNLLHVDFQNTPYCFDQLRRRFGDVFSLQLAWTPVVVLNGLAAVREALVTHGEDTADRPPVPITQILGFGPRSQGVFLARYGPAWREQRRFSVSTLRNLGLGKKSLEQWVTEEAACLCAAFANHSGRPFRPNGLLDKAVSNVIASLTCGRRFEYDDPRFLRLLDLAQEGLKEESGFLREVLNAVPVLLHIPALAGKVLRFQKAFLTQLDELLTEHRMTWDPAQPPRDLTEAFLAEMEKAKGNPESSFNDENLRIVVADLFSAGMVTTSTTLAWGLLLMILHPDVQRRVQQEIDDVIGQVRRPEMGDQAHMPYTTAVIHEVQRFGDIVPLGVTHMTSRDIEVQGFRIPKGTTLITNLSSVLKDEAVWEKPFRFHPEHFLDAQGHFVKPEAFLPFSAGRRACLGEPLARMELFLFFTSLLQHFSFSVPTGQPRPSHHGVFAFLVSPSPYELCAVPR

[6] = Suppression of high glucose stimulated insulin secretion in mouse pancreatic islets at 200 uM treated for 24 hrs followed by glucose stimulation for 20 mins by HTRF assay relative to control; format: ADME, cell-based; settings: pancreatic islet
Summary of the method: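 Mouse islet screening assay in high-glucose (20 mM) medium with compounds at 200 µM. Insulin secretion is expressed as fold change relative to vehicle. Mean of n = 4 experiments with SEM; significance by Student's t-test, p ≤ 0.05.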

Hepatocyte = experiment: Cytotoxicity against mouse primary hepatocytes assessed as fold change in capase3/7 activity by Caspase-Glo 3/7 assay relative to DMSO; format: cell-based
[7] = Volume of distribution in mouse at 3 mg/kg, iv; format: ADME, organism-based; settings: in vivo; summary of the method: as §1
[8] = Suppression of glucose-stimulated insulin secretion in mouse pancreatic islet at 200 uM incubated for 24 hrs followed by glucose stimulation for 20 mins by HTRF assay; format: ADME, cell-based
Summary of the method: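 Mouse islets treated with compounds at 200 µM. Insulin secretion was then measured under low- and high-glucose GSIS conditions and under KCl stimulation, and intracellular insulin content was measured. Mean of n = 4-5 experiments with SEM.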

[9] = (§6) Drug metabolism in CD1 mouse adipose assessed as loss of C2 carboxyl during fragmentation at 6 mg/kg, ip dosed once daily for 3 days followed by dosing of 1:1 mixtures of 2-(2-Carboxyethyl)-4-methyl-5-propyl-(3-13C-furan)-3-13Ccarboxylate and test compound on day 4 and 5 measured 1 hr post dose on day 5 by HPLC-MS analysis; format: ADME, organism-based, Adipose tissue; settings: in vivo; summary of the method: as §3
[10] = AUC in mouse at 3 mg/kg, iv; format: ADME, organism-based; settings: in vivo
Plasma [11] = experiment: as §5, with “plasma” for “liver”, “oxidative metabolites” for “monoacylglycerol conjugate”; format: ADME, organism-based; settings: in vivo
Summary of the method: (§7)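 CMPF given 6 mg/kg i.p. once daily for three days. On days four and five, 1:1 mixtures of stable-isotope-labelled and unlabelled CMPF were dosed. Mice were killed 1 h after the day-five dose. Plasma, adipose, muscle and liver were collected and analysed by HPLC-MS (MS/MS for product ions). Metabolites were identified by their distinctive isotope patterns from the labelled/unlabelled mixture.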

Liver [12] = experiment: as §6, with “liver” for “adipose”, “2-(2-Carboxyethyl)-4-methyl-5-(1-propyl-1-13C)furan-3-carboxylic Acid” for “2-(2-Carboxyethyl)-4-methyl-5-propyl-(3-13C-furan)-3-13Ccarboxylate”; format: ADME, organism-based; settings: in vivo; summary of the method: as §3
[13] = as §6, with “muscle” for “adipose”, “2-(2-Carboxyethyl)-4-methyl-5-(1-propyl-1-13C)furan-3-carboxylic Acid” for “2-(2-Carboxyethyl)-4-methyl-5-propyl-(3-13C-furan)-3-13Ccarboxylate”; format: ADME, organism-based, Muscle tissue; settings: in vivo; summary of the method: as §3
[14] = as §5, with “adipose” for “liver”, “oxidative metabolites” for “monoacylglycerol conjugate”; format: ADME, organism-based, Adipose tissue; settings: in vivo; summary of the method: as §3
[15] = as §2, with “diacylglycerol” for “glycerol”; format: ADME, organism-based, Adipose tissue; settings: in vivo; summary of the method: as §3
Plasma [16] = experiment: as §5, with “plasma” for “liver”, “glycerol” for “monoacylglycerol”; format: ADME, organism-based; settings: in vivo; summary of the method: as §7
[17] = as §5, with “muscle” for “liver”, “oxidative metabolites” for “monoacylglycerol conjugate”; format: ADME, organism-based, Muscle tissue; settings: in vivo; summary of the method: as §7
Liver [18] = experiment: as §6, with “liver” for “adipose”; format: ADME, organism-based; settings: in vivo; summary of the method: as §3
Liver [19] = experiment: as §4, with “oxidative metabolites” for “diacylglycerol conjugate”; format: ADME, organism-based; settings: in vivo; summary of the method: as §3
Plasma [20] = experiment: as §5, with “plasma” for “liver”, “diacylglycerol” for “monoacylglycerol”; format: ADME, organism-based; settings: in vivo; summary of the method: as §7
Plasma [21] = experiment: as §2, with “plasma” for “adipose”, “glucuronide” for “glycerol”; format: ADME, organism-based; settings: in vivo; summary of the method: as §7
[22] = Initial plasma concentration in mouse at 1 mg/kg, iv; format: ADME, organism-based; summary of the method: as §1
Plasma [23] = experiment: as §6, with “plasma” for “adipose”, “2-(2-Carboxyethyl)-4-methyl-5-(1-propyl-1-13C)furan-3-carboxylic Acid” for “2-(2-Carboxyethyl)-4-methyl-5-propyl-(3-13C-furan)-3-13Ccarboxylate”; format: ADME, organism-based; settings: in vivo; summary of the method: as §7
[24] = as §5, with “muscle” for “liver”; format: ADME, organism-based, Muscle tissue; settings: in vivo; summary of the method: as §3
[25] = as §4, with “muscle” for “liver”, “oxidative metabolites” for “diacylglycerol conjugate”; format: ADME, organism-based, Muscle tissue; settings: in vivo; summary of the method: as §7
[26] = as §2, with “monoacylglycerol” for “glycerol”; format: ADME, organism-based, Adipose tissue; settings: in vivo; summary of the method: as §3
[27] = Clearance in mouse at 3 mg/kg, iv; format: ADME, organism-based; settings: in vivo

- C0 [1]: 130 µM
- Drug metabolism [2]: Metabolite_Notdetected
- Drug metabolism (Liver [3]): Metabolite_Notdetected
- Drug metabolism (Liver [4]): Metabolite_Notdetected
- Drug metabolism (Liver [5]): Metabolite_Notdetected
- inhibition at 0.05 h, 10 µM (CYP2D6): 0%
- Vd [7]: 0.2 L/kg
- Drug metabolism [9]: Metabolite_Detected
- AUC [10]: 210 µM·h
- Drug metabolism (Plasma [11]): Metabolite_Notdetected
- Drug metabolism (Liver [12]): Metabolite_Detected
- Drug metabolism [13]: Metabolite_Detected
- Drug metabolism [14]: Metabolite_Notdetected
- Drug metabolism [15]: Metabolite_Notdetected
- Drug metabolism (Plasma [16]): Metabolite_Notdetected
- Drug metabolism [17]: Metabolite_Notdetected
- Drug metabolism (Liver [18]): Metabolite_Detected
- Drug metabolism (Liver [19]): Metabolite_Notdetected
- Drug metabolism (Plasma [20]): Metabolite_Notdetected
- Drug metabolism (Plasma [21]): Metabolite_Detected
- C0 [22]: 53.3 µM
- Drug metabolism (Plasma [23]): Metabolite_Detected
- Drug metabolism [24]: Metabolite_Notdetected
- Drug metabolism [25]: Metabolite_Notdetected
- Drug metabolism [26]: Metabolite_Notdetected
- clearance [27]: 0.85 mL/min/kg
SMILES: CCCc1oc(CCC(=O)O)c(C(=O)O)c1C
- Activity [6]: Toxic
- fold change (FC) (Hepatocyte): 0.7 to 0.8
- Activity [8]: Toxic
